Rows were chosen to be rich in hits. Some 4.3% of all compounds tested hit in one or more screens of this group.
STAT1 act-1 = increases IFN-gamma driven STAT1 reporter signal | AID 932 | activation (% of control), % at 5.5 µM | hit rate 2.6% among 200,000 | NIH 3T3 STAT1-luciferase reporter, luminescence; 100% = IFN-gamma alone, no compound;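 active means activation above the screen-wide mean activation plus 3 SD, cut at about 130% in these data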;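 further: raw ratio to IFN-gamma control signal so 100% means no change and 0% no light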
STAT3 act-1 = activators of IL-6 induced STAT3 signaling. U3A cells, IL-6 STAT3-luciferase reporter, luminescence; 100% = signal with IL-6 EC80 alone. activation (% of control), % at 5.6 µM. hit rate 0.91% among 190,000. AID 871;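 active means activation above the screen-wide mean of compound activation plus 3 SD, cut at about 130% in these data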;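 further: 0% = background luminescence of wells with medium and substrate only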
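Material: STAT1-lacking human U3A cells, STAT3 luciferase reporter | Benchmarks: IL-6-only wells as 100% reference | Probe or stimulus: IL-6 (33 ng/mL) | Timing: Compound 1 h, then IL-6 6 h at 37 °C | Detection: Luminescence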
STAT3 inh = inhibitors of IL-6 induced STAT3 signaling; U3A cells, IL-6 STAT3-luciferase reporter, luminescence; host cell line lacks STAT1; inhibition, % at 5.5 µM; hit rate 0.89% among 190,000;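 active means inhibition above the mean inhibition across all screened compounds plus 3 SD, cut at about 44% in these data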;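 further: 0% = DMSO only wells and 100% = 100 µM nifuroxazide control wells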
STAT1 inh = STAT1 signaling inhibition | NIH 3T3 STAT1-luciferase reporter, IFN-gamma, luminescence | inhibition, % at 5.5 µM | hit rate 0.35% among 200,000 | AID 920;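 active means inhibition above a set limit, the mean inhibition across all tested compounds plus 3 SD, cut at about 34% in these data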;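 further: 0% = IFN-gamma with DMSO and 100% = IFN-gamma with 300 µM nifuroxazide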
STAT3 act-2 = STAT3 activation, confirmation assay. potentiation (% of control), % at 5.7 µM. shares compounds with STAT3 act-1. U3A STAT3-luciferase reporter, IL-6 potentiation, luminescence; U3A cells lack STAT1; 100 means same as IL-6 alone. hit rate 64% among 1,200;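 active means percent activation of the STAT3 luciferase reporter above a set limit taken from the earlier primary screen, cut at about 130% in these data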;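 further: 0% = background signal of medium plus substrate and 100% = median of IL-6 with DMSO wells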
NFkB act 2 = NF-kappaB activation in STAT3 activator counter-screen. human cells, NF-kappaB reporter activation. AID 1309. shares compounds with STAT3 act-1. activation (% of control), % at 5.7 µM. hit rate 11% among 1,200; in the data active means activation above about 120%;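 further: reporter induced by TNF-alpha stimulation; 100% = median of stimulated DMSO wells and 0% = no signal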
STAT1 act-2 = counter-screen for STAT3 activators: STAT1 activation; shares compounds with STAT3 act-1; NIH 3T3 STAT1-luciferase reporter, IFN-gamma, luminescence; activation (% of control), % at 5.7 µM; hit rate 13% among 1,200; AID 1318;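 active means activation above the solvent-only control well mean plus 3 SD, set per screening run, cut at about 120% in these data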;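 further: 100% = IFN-gamma with DMSO median signal so 100% means no change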
Numbers without * were called inactive; . = no result given.

SMILES	STAT1 act-1	STAT3 act-1	STAT3 inh	STAT1 inh	STAT3 act-2	NFkB act 2	STAT1 act-2
CC(Nc1ccccc1N1CCCCC1)C(=O)N1CCc2ccccc21 (stereo unspecified)	105.4	109.6	-1.6	-8.1	.	.	.
Cc1ccc(N=Nc2ccc(O)c3ncccc23)cc1C	103.4	110.4	-10.9	-4.8	.	.	.
CN(C)CCn1c(NC(=O)c2ccc(Cl)cc2)nc2ccccc21	124.6	164.1*	-76.5	-26.2	156.6*	119.3	123.2*
Cc1ccc(Nc2nc(-c3ccc(C)cc3)c(CC(=O)O)s2)cc1	108.6	105.8	-5.8	-12.1	.	.	.
Cn1c(Oc2ccc(F)cc2F)c(C=O)c2ccccc21	94.5	95.6	9.9	2.8	.	.	.
Cn1ncc(Cl)c1C(=O)N1CCc2ccccc21	98.2	154.9*	-62.9	1.9	140.1*	104.6	97.5
O=C(Cc1ccccc1)c1nc2ccccc2s1	107.8	142.7*	-36.4	-8.5	164.3*	127.8*	127.7*
CC1=NOC(=O)/C1=C\c1ccc(-c2cccc(Cl)c2)o1	100.8	137.4*	-37.1	-0.8	115.8	110.1	105.3
Cc1cc(NS(=O)(=O)c2ccc(NC(=O)c3oc4ccccc4c3C)cc2)no1	102.8	144.7*	-52.6	-3.1	128.6	106.3	102.4
Cc1ccc(OCCCC(=O)Nc2nc3ccccc3[nH]2)cc1	110.9	99.2	5.9	-9.8	.	.	.
CC(=O)Nc1ccc(-c2csc(Nc3ccc(S(N)(=O)=O)cc3)n2)cc1	107.0	90.3	15.6	-7.9	.	.	.
COc1cc(SC)ccc1C(=O)NCCOc1ccc(Cl)cc1	102.6	97.6	-1.5	-2.9	.	.	.
COC(=O)c1cnn(-c2nc3c(C)cccc3s2)c1C	101.2	140.5*	-39.7	-1.3	134.3*	107.9	116.1
CN(C)C=NC(=O)c1cn(-c2ccc(F)cc2)c(=O)c2ccccc12	95.0	92.3	11.2	5.8	.	.	.
O=C(CN1CCNCC1)Nc1ccc(Oc2ccccc2)cc1	96.0	141.5*	-51.3	4.4	139.0*	110.7	105.7
O=[N+]([O-])c1ccc(Cl)c(/C=N/N2CCN(c3ccccc3)CC2)c1	99.8	145.1*	-39.7	0.2	134.8*	99.9	99.7
COC(=O)c1c(NC(=O)CN2CCN(C(=O)c3ccco3)CC2)c2c(C)cccc2n1C	94.3	90.7	13.3	6.2	.	.	.
COc1ccc(OC)c(NC(=O)CCc2c[nH]c3ccccc23)c1	102.6	82.5	28.5	-4.7	.	.	.
Cc1ccc(CC(=O)Nc2nc3c(s2)CCCC3)cc1	101.2	140.7*	-49.3	-5.7	136.5*	103.4	113.8
Cn1c2ccccc2c2ncn(Cc3ccco3)c(=O)c21	98.9	105.7	-0.2	1.2	.	.	.
O=C(c1cccc(F)c1)N1CCc2ccccc21	100.5	145.5*	-52.8	2.6	124.7	102.7	97.3
O=C(O)c1cccnc1Br	109.3	101.6	4.5	-12.4	.	.	.
COc1cccc(C(=O)OCC(=O)c2c[nH]c3ccccc23)c1O	103.2	143.6*	-50.1	-4.0	138.4*	113.7	94.4
Cc1cc(C)cc(NC(=O)c2ccccc2CC[N+](=O)[O-])c1	106.8	109.2	-8.5	-7.6	.	.	.
Cc1ccc(C(=O)/C=C/c2ccccc2[N+](=O)[O-])cc1	120.5	138.3*	-36.5	-23.8	162.4*	121.2*	125.0*
SMILES	STAT1 act-1	STAT3 act-1	STAT3 inh	STAT1 inh	STAT3 act-2	NFkB act 2	STAT1 act-2
Cc1ccc(C(=O)N(Cc2ccccc2)C(C)(C)C)cc1C	91.2	101.6	-3.6	9.5	.	.	.
Cc1ccc(NC(=O)C2=C(O)CCn3c2nc2ccccc23)cc1	111.1	149.2*	-47.1	-12.1	123.9	101.3	103.8
COc1ccc(NC(=O)Cc2ccc(Cl)c(Cl)c2)cn1	105.5	100.0	8.5	-8.1	.	.	.
O=C(COC(=O)c1cccc(S(=O)(=O)N2CCOCC2)c1)Nc1nc(-c2ccccc2Cl)cs1	96.9	83.5	22.9	3.4	.	.	.
Cc1ccc(NC(=O)c2cnc(N3CCN(c4ccccn4)CC3)c3ccccc23)c(Br)c1	91.3	142.7*	-51.6	8.4	126.0	113.2	108.5
O=C(O)c1cccc(NC(=O)c2cccc(S(=O)(=O)N3CCc4ccccc4C3)c2)c1	96.6	96.3	6.6	1.8	.	.	.
COC(=O)Cc1ccc(NC(=O)c2ccc(Br)o2)cc1	126.0	94.6	9.4	-28.3	.	.	.
CCOC(=O)CN1C(=O)C(O)(c2c(C)[nH]c3ccccc23)c2ccccc21 (stereo unspecified)	91.5	166.8*	-75.4	9.3	126.5	107.0	93.8
CCNc1nc(SC(C(C)=O)C(C)=O)nc(N(C)C)n1	101.9	112.6	-13.7	-2.9	.	.	.
Cc1nc2cc(-c3ccc(Cl)cc3)nn2c(NCCN(C)C)c1C	108.4	150.7*	-46.9	-10.3	183.2*	116.9	120.5*
COc1ccc(N=Cc2sc3ccccc3c2Cl)cc1	126.0	136.8*	-40.2	-29.1	110.5	115.3	132.2*
Cc1nonc1CC(=O)N1CCc2c([nH]c3ccccc23)C1c1ccccc1F (stereo unspecified)	108.6	149.0*	-50.5	-11.0	142.5*	104.7	93.2
CCn1c(N2CCN(CC(=O)c3c(C)n(C)c4ccccc34)CC2)nc2c1c(=O)[nH]c(=O)n2C	97.4	92.8	12.4	2.8	.	.	.
O=C(Nc1cc(-c2nc3ccccc3s2)ccc1Cl)c1ccc2c(c1)OCO2	104.6	137.9*	-36.1	-5.1	136.6*	120.0	126.8*
Cc1ccsc1/C=C/c1ccc2cccc(O)c2n1	97.2	154.3*	-54.9	3.0	175.6*	110.0	99.4
CC(=O)c1ccc(NC(=S)NCc2ccc(Cl)cc2Cl)cc1	93.3	94.2	13.5	5.2	.	.	.
Cc1ccc2cccc(NC(=S)NC(=O)c3ccn(C)n3)c2n1	92.4	127.0	-29.8	7.4	.	.	.
CCC(C(=O)NNC(=O)c1cnccn1)c1ccccc1 (stereo unspecified)	97.0	108.5	-7.2	3.4	.	.	.
CCOc1ccc(/C=C/[N+](=O)[O-])c2ccccc12	104.6	136.9*	-36.5	-5.0	120.9	118.0	101.2
O=C(/C=C/c1ccc2c(c1)OCO2)Nc1nc(-c2ccc(F)cc2F)cs1	96.9	83.7	21.8	3.5	.	.	.
COC(=O)c1[nH]c2ccc(F)cc2c1NS(=O)(=O)c1ccc(OC)cc1OC	90.3	142.5*	-45.3	10.6	131.9	103.2	99.8
CN(C)C(CN1C(=O)C2CC=CCC2C1=O)c1cn(C)c2ccccc12 (stereo unspecified)	89.6	153.1*	-58.5	11.4	149.2*	103.6	89.7
O=C(COc1ccccc1F)NCC(c1ccco1)N1CCCC1 (stereo unspecified)	94.2	107.3	-7.2	6.1	.	.	.
CCOC(=O)c1c(C2CC2)csc1NC(=O)COC(=O)CCS(=O)(=O)c1ccc(C)cc1	93.2	105.5	-5.3	6.8	.	.	.
O=C(Cn1cnc2sc(-c3ccccc3)cc2c1=O)N1CCOCC1	105.2	103.0	0.2	-5.6	.	.	.
Oc1ccc2ccccc2c1/C=N/c1nc2c(s1)CCCC2	101.5	154.0*	-64.6	-1.6	136.1*	104.0	94.2

Source: PubChem BioAssay
